# HCV core dimer: blocks dimerization of HCV core protein; TR-FRET GST/Flag-core106 dimerization, 1536-well; inhibition, % at 5 µM; 300,000 tested, 0.33% active; AID 1899;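 active = inhibition above the mean of all tested compounds plus 3 SD, set per screening campaign, cut at about 45% in these data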
#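 Material: Tagged HCV core106 pair (GST and Flag) | Amount: GST-core106 13.5 nM, Flag-core106 17 nM | Medium: KF-containing HEPES buffer, pH 7.45, DTT, CHAPS, BSA | Reagent: Eu donor and XL665 acceptor anti-tag antibodies | Schedule: 4 h at 22.5 °C | Technique: Time-resolved FRET, ex 340 nm, em 617 and 671 nm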
# A3G deaminase: APOBEC3G (human) deaminase inhibition | Q9HC16 | recombinant A3G, ssDNA deamination FAM/TAMRA fluorescence | inhibition, % at 20 µM | 330,000 tested, 0.28% active | AID 493012;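 active = inhibition of at least 40% at 20 µM, with no more than 30% in the related APOBEC3A deaminase screen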;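 also: plate controls were DMSO wells with A3G for no effect and wells lacking A3G enzyme for full effect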
# ABHD5 PLIN5 PPI: ABHD5-PLIN5 protein interaction inhibition; Q00G26+Q8WTS1; inhibition, % at 4 µM; Split G. princeps luciferase complementation, luminescence, 4 h; 360,000 tested, 0.78% active; AID 602281;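 active = inhibition above the mean inhibition across every tested compound plus 3 SD, cut at about 22% in these data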;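 also: 0% = DMSO only wells and the 100% control is not disclosed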
# NS3 helicase inh: blocks Hepatitis C virus NS3 helicase unwinding | NS3 helicase DNA unwinding, Cy5 molecular beacon fluorescence | inhibition, % at 10.9 µM | AID 1800 | 290,000 tested, 0.56% active;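 active = inhibition above the mean of all tested compounds plus 3 SD, set per campaign, cut at about 35% in these data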;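 also: 0% = DMSO wells and 100% = thioflavine S control wells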
#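 Assay system: hepatitis C virus NS3 helicase domain fragment enzyme. Also added: annealed dual-labelled DNA beacon duplex, ATP-started. Timing: 1 h reaction at 25 °C, ATP-initiated. Technique: Cy5 fluorescence at 0 and 60 min, beacon hairpin quenching. Evaluation: % inhibition of unwinding. Replication: one well per compound.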
# APOBEC3A inh: blocks human APOBEC3A ssDNA deamination. 330,000 tested, 0.41% active. inhibition, % at 20 µM. P31941. AID 493011. recombinant A3A, FAM/TAMRA ssDNA deamination fluorescence;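 active = at least 40% inhibition at 20 µM here, with at most 30% in a related deaminase screen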;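 also: plate controls were A3A with DMSO for no effect and wells lacking A3A enzyme for full effect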
# Target sequence (P31941 whole entry, looked up): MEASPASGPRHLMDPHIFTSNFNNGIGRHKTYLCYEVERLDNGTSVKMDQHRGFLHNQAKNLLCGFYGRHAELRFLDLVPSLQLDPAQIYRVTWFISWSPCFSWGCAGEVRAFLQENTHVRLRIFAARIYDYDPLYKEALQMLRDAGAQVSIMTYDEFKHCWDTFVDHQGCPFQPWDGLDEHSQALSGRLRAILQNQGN
# PRMT1 FP inh: PRMT1 (human) inhibition, primary screen; Q99873; recombinant PRMT1, activity-based probe fluorescence polarization; inhibition, % at 2.79 µM; 370,000 tested, 1.3% active; AID 652257;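 active = inhibition above about 21% made by adding two undisclosed values, limit read from the data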
# ABHD5-PLIN5 conf: ABHD5-PLIN5 interaction inhibition, confirmed; shares compounds with ABHD5 PLIN5 PPI; biochemical ABHD5-PLIN5 interaction, luminescence; inhibition, % at 4 µM; 2,200 tested, 67% active; in the data active = inhibition above about 23%;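 also: 0% = DMSO vehicle wells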
# HNF4 split-luc: counter-screen for ABHD5-PLIN5 inhibitors: HNF4 split-luciferase; shares compounds with ABHD5 PLIN5 PPI; HNF4 dimerization, luminescence, biochemical; inhibition, % at 4 µM; 2,200 tested, 77% active;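 active = mean inhibition across replicate wells exceeding the computed hit threshold, cut at about 13% in these data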;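 also: light from luciferase halves that rejoin when HNF4 fusion proteins dimerize; 0% = DMSO only wells and the 100% control is not given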
# Active calls of the source: *; / = no result shown. In the library only some 2.9% were active in any assay of this set; here they are far more common.
SMILES,HCV core dimer,A3G deaminase,ABHD5 PLIN5 PPI,NS3 helicase inh,APOBEC3A inh,PRMT1 FP inh,ABHD5-PLIN5 conf,HNF4 split-luc
COCCOC(=O)/C(=C\c1cc(C(C)(C)C)c(O)c(C(C)(C)C)c1)C(C)=O,4,-7,44*,-3,0,1,80*,72*
CC[n+]1c(/C=C2\Sc3ccccc3N2C)ccc2cccc(C)c21,/,/,24*,-15,/,2,23*,26*
COc1ccc(C(=O)OCC(=O)N2CCCCC2)cc1[N+](=O)[O-],2,-5,3,6,-1,-9,/,/
CCOc1cc(CNCCCN2CCOCC2)cc(Br)c1OCc1ccccc1Cl,-5,-4,30*,-89,1,2,10,17*
COCOc1cc(O)c(C(=O)/C=C/c2ccccc2)c(OCOC)c1,0,-3,41*,/,4,-5,69*,63*
COc1ccc(C(C(=O)NCc2ccccc2)n2c(=O)c(-c3ccco3)nc3ccccc32)cc1 (centres undefined),/,/,72*,/,/,13,78*,42*
C#CCOCCOCCOCCNc1nc(N2CCN(C(=O)CCCCCCCCCCNC(=O)Cn3cc(CCCCCN)nn3)CC2)nc(N2CCN(C(=O)CCCCCCCCCCNC(=O)[C@H](CO)n3cc(CCCCCN)nn3)CC2)n1,-13,-4,37*,/,-7,/,10,0
CNC(=S)N(CCc1c(C)[nH]c2ccc(C)cc12)Cc1ccco1,-4,-5,31*,-18,1,7,2,-6
Cc1ccc2c(c1)/C(=C/c1ccccc1F)C(=O)N2,4,-6,31*,-7,-3,0,44*,39*
Cc1cc(Sc2nnc(N)s2)c2ccccc2n1,3,-7,23*,4,-1,2,38*,58*
O=C(/C=C/c1cccnc1)c1ccc(O)cc1,6,4,29*,5,2,4,49*,48*
COc1ccccc1/C=C/C=N/n1c(-c2ccc(F)cc2)n[nH]c1=S,14,0,52*,-4,-5,12,-14,-8
Cc1cccc2cc3c(nc12)SC(=NCC1CCCO1)N(Cc1ccco1)C3 (centres undefined),79*,2,26*,19,1,/,43*,77*
O=C(O)c1ncc(Cl)c(Cl)c1Cl,0,-4,2,1,-4,-2,/,/
CCOC(=O)C1CCCN(C(=O)c2cc(F)cc(F)c2)CC1 (centres undefined),/,/,0,/,/,-6,/,/
Cc1cc2c(c(=O)o1)[C@@]1(C(=O)N(C)c3c(Br)cccc31)C1=C(CCCC1=O)O2,/,/,/,/,/,-5,/,/
O=C(N/N=C/c1sc2ccccc2c1O)c1ccccc1,-50,-18,-6,6,-7,/,/,/
Cc1cccc(C)c1NC(=O)C(c1ccccc1)N1CCN(C/C=C/c2ccccc2)CC1 (centres undefined),/,/,-1,/,/,-1,/,/
O=C1C=C(NC2=CC3OC(c4ccccc4)OCC3OC2=O)CCC1 (centres undefined),1,/,26*,-7,/,1,87*,95*
COc1cccc(CNC(=O)CSc2ccc(-c3ccco3)nn2)c1,4,-3,9,3,3,8,/,/
COc1ccc(N(C(=O)c2snc(C(N)=O)c2N)C(C(=O)NC2CCCC2)c2cccs2)cc1OC (centres undefined),5,-1,4,29,-1,1,/,/
C[C@]12c3[nH]c4cc(-c5ccco5)ccc4c3CCN1C(=O)[C@@H](CC(=O)NCCc1ccccn1)C[C@@H]2C(=O)N1CCCCC1,/,-1,42*,/,1,11,8,24*
O=C(NCc1ccco1)c1ccc2c(c1)C(=O)c1ccccc1-2,4,-3,33*,2,9,9,46*,49*
Cc1cc(C)c(NC(=O)CNC(=O)c2ccccc2OCc2c(C)noc2C)c(C)c1,-3,-4,-3,/,2,-1,/,/
NC1=NC(=O)/C(=C\c2cc([N+](=O)[O-])ccc2Cl)S1,6,4,25*,-1,1,2,24*,19*
COc1ccc(O)c(/C=N/NC(=S)NCCc2ccccc2)c1,-2,-2,-4,29,-4,-2,/,/
Oc1ccc(C=Nc2ccc(N3CCOCC3)cc2)c(O)c1,7,2,-11,30,5,3,/,/
